In brackets after ≈: the same amount, converted by molar mass.
Columns and labels:
E. faecium 106 (Van R) = test: MIC by microdilution; type: cell-based; details: Enterococcus faecium
Outline: (§1)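 CLSI broth microdilution in cation-adjusted Mueller Hinton II broth, final inoculum 5 × 10⁵ CFU/mL. Plates incubated at 35 °C and read after 16–20 or 20–24 h depending on species. MIC taken as the lowest concentration with no visible growth. All determinations in triplicate.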

S. aureus VRS1 = test: MIC by microdilution; type: cell-based; details: Staphylococcus aureus, MRSA
Outline: (§2)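 S. aureus was tested by CLSI broth microdilution in cation-adjusted Mueller Hinton II broth, final inoculum 5 × 10⁵ CFU/mL, 35 °C, read after 16–20 or 20–24 h; oxacillin was tested with 2% NaCl. MIC was the lowest concentration without visible growth, in triplicate. For ATCC 29213, inocula of 5 × 10⁶ and 5 × 10⁷ CFU/mL were also tested.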

red blood cells = test: Hemolysis assay; type: cell-based, horse; details: horse RBCs, 37 °C, 1 h; 3% values at 64 μg/mL (32-fold above the MIC)
S. epidermis ATCC 35547 = test: MIC by microdilution; type: cell-based
Outline: as §1

S. aureus NRS119 = test: MIC by microdilution; type: cell-based; details: Staphylococcus aureus
Outline: as §2

[1] = tested on: S. hemolyticus ATCC 29970; test: MIC by microdilution; type: cell-based; details: Streptococcus pyogenes, ATCC29970
E. faecium NCTC 7171 = test: MIC by microdilution; type: cell-based; details: Enterococcus faecium, NCTC7171
Outline: as §1

S. aureus NRS120 = test: MIC by microdilution; type: cell-based; details: Staphylococcus aureus
Outline: as §2

S. pyogenes ATCC 49399 = test: MIC by microdilution; type: cell-based; details: Streptococcus pyogenes, ATCC49399
Outline: (§3)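 Streptococcal MICs came from CLSI broth microdilution in cation-adjusted Mueller Hinton II broth with 5% lysed horse blood. Final inoculum 5 × 10⁵ CFU/mL, incubation at 35 °C, read after 16–20 or 20–24 h depending on species. MIC was the lowest concentration without visible growth, determined in triplicate.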

Pharmacokinetics in mice = type: in vivo
Outline: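 Female ICR mice received a single 50 mg/kg dose, either iv in 10% DMSO/25% Tween-80/65% water or po by gavage (n = 3 per time point). Terminal blood was taken at 2 min–24 h after iv and 0.5–48 h after po, then centrifuged for plasma. Plasma was precipitated with acetonitrile containing internal standard and analysed by C18 UPLC-ESI(+)-MRM against calibration curves in blank mouse plasma.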

E. faecalis 99 (Van R) = test: MIC by microdilution; type: cell-based; details: Enterococcus faecalis
Outline: as §1

S. aureus ATCC 29213 = test: MIC by microdilution; type: cell-based; details: Staphylococcus aureus, ATCC29213
Outline: as §2

S. aureus NRS100 (COL) = test: MIC by microdilution; type: cell-based; details: Staphylococcus aureus
Outline: as §2

[2] = tested on: E. faecium 119–39A (Van S); test: MIC by microdilution; type: cell-based; details: Enterococcus faecium
Outline: as §1

E. faecalis ATCC 29212 = test: MIC by microdilution; type: cell-based; details: Enterococcus faecalis, ATCC29212
Outline: as §1

S. oralis ATCC 9811 = test: MIC by microdilution; type: cell-based; details: Streptococcus oralis, ATCC9811
Outline: as §3

S. aureus VRS2 = test: MIC by microdilution; type: cell-based; details: Staphylococcus aureus, MRSA
Outline: as §2

E. faecalis 201 (Van S) = test: MIC by microdilution; type: cell-based; details: Enterococcus faecalis
Outline: as §1

S. aureus ATCC 27660 = test: MIC by microdilution; type: cell-based; details: Staphylococcus aureus, ATCC27660
Outline: as §2

[3] = ICR, mouse, plasma, iv, 50 mg/kg
[4] = female, ICR, mouse, plasma, po, 50 mg/kg

SMILES | MIC (E. faecium 106 (Van R)) | MIC (S. aureus VRS1) | MIC (S. epidermis ATCC 35547) | MIC (S. aureus NRS119) | MIC [1] | MIC (E. faecium NCTC 7171) | MIC (S. aureus NRS120) | MIC (S. pyogenes ATCC 49399) | MIC (E. faecalis 99 (Van R)) | MIC (S. aureus ATCC 29213) | MIC (S. aureus NRS100 (COL)) | MIC [2] | MIC (E. faecalis ATCC 29212) | MIC (S. oralis ATCC 9811) | MIC (S. aureus VRS2) | MIC (E. faecalis 201 (Van S)) | MIC (S. aureus ATCC 27660) | other results
Nc1ccc(-c2nc(-c3ccc(Oc4ccc(C(F)(F)F)cc4)cc3)no2)cc1 [Compound 4, 4-(3-(4-(4-(Trifluoromethyl)phenoxy)phenyl)-1,2,4-oxadiazol-5-yl)aniline] | 2 µg/mL (≈ 5.03 µM) | 2 µg/mL (≈ 5.03 µM) | 2 µg/mL (≈ 5.03 µM) | 2 µg/mL (≈ 5.03 µM) | 4 µg/mL (≈ 10.1 µM) | 2 µg/mL (≈ 5.03 µM) | 2 µg/mL (≈ 5.03 µM) | 32 µg/mL (≈ 80.5 µM) | 2 µg/mL (≈ 5.03 µM) | 2 µg/mL (≈ 5.03 µM) | 2 µg/mL (≈ 5.03 µM) | 1 µg/mL (≈ 2.52 µM) | 2 µg/mL (≈ 5.03 µM) | 32 µg/mL (≈ 80.5 µM) | 2 µg/mL (≈ 5.03 µM) | > 32 µg/mL | 2 µg/mL (≈ 5.03 µM) | hemolysis of red blood cells (red blood cells): not hemolytic at all; AUC(0-inf) (Pharmacokinetics in mice; [3]): 153 µg·h/mL; Vd (Pharmacokinetics in mice; [3]): 0.72 L/kg; clearance (Pharmacokinetics in mice; [3]): 5.4 mL/min/kg; AUC(0-inf) (Pharmacokinetics in mice; [4]): 154 µg·h/mL; Cmax (Pharmacokinetics in mice; [4]): 10000 ng/mL; Tmax (Pharmacokinetics in mice; [4]): 2 h; higher systemic exposure relative to comparator compound (Pharmacokinetics in mice; mice, 50 mg/kg iv, compound 3 vs compound 2, compound 4 vs compound 3): 3.5 fold; volume of distribution (in words) (Pharmacokinetics in mice; mice, single 50 mg/kg iv): large volume of distribution
CC(=O)NC[C@H]1CN(c2ccc(N3CCOCC3)c(F)c2)C(=O)O1 [linezolid, reference compound] | 1 µg/mL (≈ 2.96 µM) | 2 µg/mL (≈ 5.93 µM) | 1 µg/mL (≈ 2.96 µM) | 32 µg/mL (≈ 94.9 µM) | 2 µg/mL (≈ 5.93 µM) | 2 µg/mL (≈ 5.93 µM) | 32 µg/mL (≈ 94.9 µM) | 1 µg/mL (≈ 2.96 µM) | 1 µg/mL (≈ 2.96 µM) | 4 µg/mL (≈ 11.9 µM) | 2 µg/mL (≈ 5.93 µM) | 2 µg/mL (≈ 5.93 µM) | 2 µg/mL (≈ 5.93 µM) | 1 µg/mL (≈ 2.96 µM) | 2 µg/mL (≈ 5.93 µM) | 2 µg/mL (≈ 5.93 µM) | 2 µg/mL (≈ 5.93 µM) | –
CN[C@H](CC(C)C)C(=O)N[C@H]1C(=O)N[C@@H](CC(N)=O)C(=O)N[C@H]2C(=O)N[C@H]3C(=O)N[C@H](C(=O)N[C@H](C(=O)O)c4cc(O)cc(O)c4-c4cc3ccc4O)[C@H](O)c3ccc(c(Cl)c3)Oc3cc2cc(c3O[C@@H]2O[C@H](CO)[C@@H](O)[C@H](O)[C@H]2O[C@H]2C[C@](C)(N)[C@H](O)[C@H](C)O2)Oc2ccc(cc2Cl)[C@H]1O [vancomycin, reference compound] | 256 µg/mL (≈ 177 µM) | 512 µg/mL (≈ 353 µM) | 16 µg/mL (≈ 11 µM) | 2 µg/mL (≈ 1.38 µM) | 2 µg/mL (≈ 1.38 µM) | 0.5 µg/mL (≈ 0.345 µM) | 2 µg/mL (≈ 1.38 µM) | 0.6 µg/mL (≈ 0.414 µM) | 128 µg/mL (≈ 88.3 µM) | – | 2 µg/mL (≈ 1.38 µM) | 0.5 µg/mL (≈ 0.345 µM) | 2 µg/mL (≈ 1.38 µM) | 0.5 µg/mL (≈ 0.345 µM) | 64 µg/mL (≈ 44.2 µM) | 1 µg/mL (≈ 0.69 µM) | 1 µg/mL (≈ 0.69 µM) | –

— paper PMC3985699 (Journal of the American Chemical Society, 2014)
